Compound activity as filed in PubChem BioAssay.
FLuc inh counter – counter-screen for luciferase assay inhibitors: firefly luciferase inhibition. inhibition, % at 10 µM. ATPLite firefly luciferase biochemical luminescence, 10 min. P08659. 200,000 tested, 1.5% active;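 active means inhibition above about 50% when tested at 10 µM, limit read from the data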
Target sequence (P08659 whole entry, looked up): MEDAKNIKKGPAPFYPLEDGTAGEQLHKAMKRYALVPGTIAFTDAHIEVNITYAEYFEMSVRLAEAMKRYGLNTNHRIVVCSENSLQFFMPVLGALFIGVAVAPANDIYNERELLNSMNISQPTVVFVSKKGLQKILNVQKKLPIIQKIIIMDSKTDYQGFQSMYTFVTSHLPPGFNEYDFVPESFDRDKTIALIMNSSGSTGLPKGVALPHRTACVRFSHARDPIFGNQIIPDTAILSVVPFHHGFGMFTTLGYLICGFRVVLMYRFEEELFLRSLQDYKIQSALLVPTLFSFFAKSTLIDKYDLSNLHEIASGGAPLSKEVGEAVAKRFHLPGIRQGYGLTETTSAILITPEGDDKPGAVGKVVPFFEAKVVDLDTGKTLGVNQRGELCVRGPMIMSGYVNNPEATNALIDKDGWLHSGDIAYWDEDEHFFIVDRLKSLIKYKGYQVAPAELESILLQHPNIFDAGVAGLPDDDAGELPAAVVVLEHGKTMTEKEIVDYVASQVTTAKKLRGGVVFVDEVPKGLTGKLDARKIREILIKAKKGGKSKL
APP 5'UTR act – APP 5'UTR luciferase reporter activation; 190,000 tested, 1% active; SH-SY5Y APP 5'UTR luciferase reporter, luminescence; zero percent = DMSO vehicle wells; activation, % at 2 µM;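 active means activation above a set limit, based on mean plus 3 SD of controls, cut at about 140% in these data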
FLuc act counter – firefly luciferase counter-screen for stimulation assays | P08659 | ATPlite luciferase biochemical, luminescence, 10 min; 0 = ATP-free wells, 1 = DMSO control | activation factor at 10 µM | 200,000 tested, under 10 active | AID 1027;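 active means luciferase activation factor, scaled between plate controls, of at least 2 with compound at 10 µM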
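System: luciferase plus luciferin reagent, cell-free; medium: PBS as buffer for the ATP substrate; dosing: test compounds dosed from 2 mM stocks in 100% DMSO; timing: 10 min post-reagent at room temperature; measured by: luminescence measurement of luciferase light output; evaluation: luciferase activation, seen as luminescence increase over controls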
NF-kB expr up – compounds increasing NF-kB expression in human neuronal cells; NF-kB reporter expression; hits give high values; AID 1239; fold change at 12.5 µM; 190,000 tested, 1.6% active; in the data active means fold change above about 3.3
TRAIL sens C8 – caspase-8 TRAIL sensitization. 360,000 tested, 1% active. NB7+C8 cells + TRAIL, ATPlite viability luminescence. AID 624354. inhibition (viability loss, TRAIL sensitization), % at 10 µM;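 active means compounds causing at least 50% loss of cell viability in the single-dose screen, relative to plate controls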
PPC-1+TRAIL kill – compounds killing PPC-1 cancer cells with TRAIL present (potentiator screen, no TRAIL-free arm); cell killing (% activity), % at 4 µM or 5 µM; 220,000 tested, 0.41% active; PPC-1 cells + TRAIL, ATPLite viability luminescence;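 active means cell killing above 50% in the first pass at 4 µM, then a duplicate retest at 5 µM averaging 50% or more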;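 further: plate controls were cells with TRAIL plus DMSO for no effect and medium-only wells lacking cells for full effect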
PPC-1 tox – kills PPC-1 cells | shares compounds with PPC-1+TRAIL kill | PPC-1 viability, ATPlite luminescence, overnight | cytotoxicity, % at 5 µM | 1,200 tested, 50% active | AID 1447;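 active means reconfirmed compounds whose average cytotoxicity reaches 50% or more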;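 further: 0% = DMSO-treated cells and 100% = wells holding medium but no cells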
An asterisk follows results filed as active; . = no result shown. Most compounds without a hit are left out; they make up all but 2.2% or so of the library.

SMILES	FLuc inh counter	APP 5'UTR act	FLuc act counter	NF-kB expr up	TRAIL sens C8	PPC-1+TRAIL kill	PPC-1 tox
CN1CCN(c2ccc(S(=O)(=O)N3CCCCC3)cc2NC(=O)/C=C/c2ccc(OC(F)F)cc2)CC1	.	.	.	.	11.3	.	.
CCc1ccc(NC(=O)c2cnn3ccccc23)cc1	78.4*	134.8	0.2	3.96*	58.2*	49.8	50.3*
CCCCCC(=O)N1C[C@H](n2cc(COC(=O)c3ccccc3)nn2)[C@@H](O)C[C@@H]1c1ccc(OC)cc1	.	.	.	.	21.1	.	.
COc1ccc(CC(=O)Nc2nn(C)c3nc4c(C)cccc4cc23)cc1	.	.	.	.	4.0	0.2	.
CCCn1c(/N=C/c2ccc3c(c2)OCO3)nc2ccccc21	36.6	-11.6	0.6	1.25	-13.7	-34.3	.
Cc1ccc2[nH]c(-c3ccccc3)cc(=O)c2c1	85.7*	-91.0	0.1	6.01*	52.5*	69.0*	67.7*
O=C(c1ccc2c3n(nc2c1)-c1ccccc1CO3)N1CCOCC1	.	.	.	.	51.5*	45.4	49.1
CC[n+]1c(/C=C2\Sc3ccccc3N2C)ccc2cccc(C)c21	1.7	-51.9	1	0.1	24.8	36.5	25.9
COc1cc(SC)ccc1C(=O)Nc1ccccn1	.	.	.	.	76.7*	68.4*	66.3*
COc1ccc(Cl)cc1NC(=O)N1CCN(S(C)(=O)=O)CC1	-4.4	-11.8	1	1.17	9.8	5.2	-9.3
Cc1ccc(C(=O)Nc2nccs2)cc1	83.1*	90.6	0.2	3.54*	23.6	6.7	3.9
Cc1ccc(N/C=C/C(=O)c2cccs2)cc1C	94.1*	169.9*	0.1	6.62*	78.3*	71.4*	71.1*
COc1ccc(CNC(=O)c2ccc(SC)cc2OC)cc1	-4.4	-15.5	1	0.99	8.1	-31.0	.
COc1ccc(-c2cc(=O)c3cc(OC)ccc3o2)cc1	78.5*	154.6*	0.2	5.29*	65.6*	66.2*	68.2*
Cc1ccccc1-c1nc(-c2ccccn2)no1	95.1*	90.5	0	1.16	87.4*	83.5*	80.3*
CCCCCc1ccc(OCCCC[n+]2ccc(C)cc2)c(CCCCC)c1	1.2	15.2	1	1.03	46.3	26.7	9.4
Cc1cc2nc(-c3ccc(SCc4ccc(C(=O)O)cc4)nc3)[nH]c2cc1C	17.5	89.1	0.8	1.36	7.3	20.0	.
Fc1ccc(-c2cnn3c(-c4ccncc4)ccnc23)cc1	75.5*	199.1*	0.2	6.42*	54.3*	29.6	20.5
CCN=c1scc(-c2ccco2)n1/N=C/c1ccc(O)cc1	29.2	78.5	0.7	1.14	-0.1	5.4	.
O=C(c1ccoc1)N1CCN(c2cc(-c3ccncc3)nc3cc(-c4cccc(Cl)c4)nn23)CC1	.	.	.	.	18.6	.	.
Cn1cc(CC(=O)N2CCN(c3ccc(Cl)cc3)CC2)c2ccccc21	-1.7	0.2	1	0.88	-19.1	-7.9	3.0
CC(=O)N/N=c1\sc2ccccc2n1C	-7.6	11.7	1.1	1.21	-0.1	22.7	.
CSc1cccc(NC(=O)/C=C/c2ccccc2)c1	42.2	109.1	0.6	2.74	25.9	24.6	.
CCOC(=O)C[n+]1c(C)sc2ccc(OC)cc21	-9.6	-9.7	1.1	1.5	-5.9	10.5	21.9
COc1ccc(NC(=O)CSc2nc3ccccc3c(=O)n2CCCC(=O)NCC2CCCO2)c(OC)c1 (stereo unspecified)	.	.	.	.	8.9	.	.
SMILES	FLuc inh counter	APP 5'UTR act	FLuc act counter	NF-kB expr up	TRAIL sens C8	PPC-1+TRAIL kill	PPC-1 tox
CCCN(C(=O)C(C)Oc1cccc(Cl)c1)c1c(N)n(Cc2ccccc2)c(=O)[nH]c1=O (stereo unspecified)	.	.	.	.	-4.3	.	.
Cn1c(-c2ccccc2)cnc1SCC(=O)NCc1ccco1	-3.9	-3.3	1	1.21	8.3	3.2	-6.1
Cc1cc(/C=N/Nc2ncnc(N)c2[N+](=O)[O-])c(C)n1-c1ccccc1	.	.	.	.	85.1*	86.5*	87.1*
O=C(CSc1nnc(-c2ccccc2Cl)o1)Nc1ccccn1	-0.5	129.2	1	2.27	52.2*	63.2*	64.8*
COc1ccccc1-[n+]1c(C)cc(/C=C2\Sc3ccccc3N2C)cc1C	.	.	.	.	84.3*	82.3*	81.6*
O=C(NC1CCCCC1)C1CCC(=O)N(Cc2cccc(C(F)(F)F)c2)C1 (stereo unspecified)	.	.	.	.	-1.5	.	.
COc1ccc(-c2nsc(C(=O)N(c3ccc(F)cc3)C(C(=O)NC3CCCC3)c3ccc(OC)cc3)c2N)cc1 (stereo unspecified)	-4.3	6.5	1	1.5	0.1	5.6	0.8
CCc1ccc(Nc2nnc(SCC(=O)NC(=O)c3cccn3C)s2)cc1	5.3	-4.9	0.9	0.94	45.2	45.5	40.7
CNC[C@H]1OCc2ccccc2-c2ccccc2C(=O)N([C@H](C)CO)C[C@H]1C	.	.	.	.	5.0	.	.
Fc1ccc(CO/N=C/C2=C(Cl)c3ccccc3CC2)cc1	-3.4	2.3	1	1.13	-6.2	3.2	-4.6
CN1CCN(S(=O)(=O)c2ccc(NC(=S)NC(=O)C(C)(C)C)cc2)CC1	-8.7	-10.0	1.1	1.03	-1.3	2.2	.
Cc1ccc(-n2c(CNc3ccc(F)cc3)nnc2SCC(=O)O)cc1	-4.0	-8.5	1	1.14	7.2	0.2	.
OC(c1cc(-c2ccc(Cl)cc2)nc2ccccc12)C1CCCCN1 (stereo unspecified)	.	.	.	.	33.0	9.4	-6.3
C=CCn1c(N/N=C/c2ccc(O)cc2)nc2ccccc2c1=O	81.8*	70.2	0.2	2.03	17.9	27.2	31.5
O=C(Nc1ccc(-n2cnnn2)cc1)c1cn2ccccc2n1	.	.	.	.	33.6	23.5	.
COc1cccc(NC(=O)COC(=O)c2ccc3c(c2)OCCO3)c1	.	.	.	.	-0.2	.	.
COc1ccc(-n2c(C)cc(C(=O)CN3C(=O)c4ccccc4C3=O)c2C)cc1	4.8	-4.9	1	1.14	1.1	-5.4	.
O=C(Nc1ccccc1SC(=O)c1ccccc1)c1ccccc1	.	.	.	.	-4.2	.	.
COc1cccc(NC(=O)Nc2nccc(C)n2)c1	82.0*	109.3	0.2	4.1*	66.7*	55.5*	61.7*
O=C(NCCN1C(=O)S/C(=C\c2ccccc2F)C1=O)C1CCCN1C(=O)c1cccs1 (stereo unspecified)	-4.6	8.1	1	1.09	-2.4	-10.1	.
Cn1c(=N)n(CC(=O)c2ccccc2)c2ccccc21	.	.	.	.	80.6*	53.0*	56.9*
COc1cc(/C=C/C(=O)OCN2C(=O)c3ccccc3C2=O)ccc1OC(F)F	.	.	.	.	-5.1	.	.
O=C(Nc1ccc2c(c1)OCO2)C(=O)c1c[nH]c2ccccc12	.	.	.	.	49.4	.	.
COc1cc(/C=C2/SC(=S)N(CCC(=O)Nc3cccnc3)C2=O)cc(OC)c1OC	.	.	.	.	11.2	.	.
COc1ccc2c(c1)CCc1c(C(=O)NCc3ccco3)noc1-2	8.9	60.1	0.9	2.79	2.3	15.9	11.1
CC(=O)Nc1c([N+](=O)[O-])cc2c3c(cccc13)CC2	.	.	.	.	-15.6	.	.
